# In PMC5819594 (Nano letters, 2017):
# “Also recorded” adds a separate entry of the source. No end group written: not given here.
# T1: p32 (Homo sapiens, UniProt Q07021)
# T1 sequence (Q07021 74-282): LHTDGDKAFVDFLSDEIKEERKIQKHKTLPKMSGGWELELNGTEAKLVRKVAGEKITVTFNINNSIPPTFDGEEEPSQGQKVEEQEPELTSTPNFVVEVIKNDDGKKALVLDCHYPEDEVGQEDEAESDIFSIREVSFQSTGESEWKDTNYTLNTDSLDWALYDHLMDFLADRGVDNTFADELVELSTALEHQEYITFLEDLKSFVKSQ
# T2: LinTT1 (also: FAM-labeled)
# T2 chain: AKRGARSTA
# How the values were obtained:
# p32 [1] = target: T1, p32; test: fluorescence anisotropy; assay type: binding
# tumors = settings: cited from earlier work
# [2] = system: MCF10CA1a orthotopic tumor xenografts; test: anti-tumor efficacy, MCF10CA1a breast cancer model; assay type: in vivo, human tumor cells in BALB/c nude mice; settings: for reduction of tumor volume versus PBS: i.v. every other day for 3 weeks, 7.5 mg of iron/kg, at three weeks
# [3] = system: tumor blood vessels (CD31); test: CD31 blood vessel count in treated tumors; assay type: in vivo; settings: n = 3 mice per group; for average blood vessel count: CD31, 10 random fields at 20×
# Summary of the method: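 Residual MCF10CA1a orthotopic tumors came from nude mice given peptide-coated NWs i.v. every other day for 3 weeks (7.5mg iron/kg), with a PBS control. Sections were stained with anti-CD31 and imaged by confocal microscopy. Vessels per field were counted, and groups were compared by one-way ANOVA with Tukey's post hoc test.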
# [4] = system: tumor vessels of treated MCF10CA1a tumors; test: NW homing to residual treated tumors; assay type: in vivo, mice; settings: for NW-positive tumor vessels: treated tumors after three weeks, five hours after last injection, n = 3/group
# Summary of the method: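 MCF10CA1a tumor mice were treated for three weeks with FAM-labeled peptide-NWs. Five hours after the last injection, mice were perfused through the heart with PBS and tissues collected. Tumor sections were stained with anti-CD31 and DAPI and examined by confocal microscopy. Percentage of NW-positive vessels was scored in 10 random areas per section, n = 3/group, mean ±SD.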
# MCF10CA1a tumors [5] = settings: cited from earlier work
# glioblastomas = settings: mice, cited from earlier work
# MCF10CA1a tumors [6] = test: tumor homing of homing peptide-D[KLAKLAK]2-NWs, MCF10CA1a; assay type: in vivo, human tumor cells in BALB/c nude mice; settings: for tumor homing and penetration of chimeric peptide-NWs: confocal microscopy
# p32 [7] = target: T1, p32; settings: LyP-1 linearized; no reference given; cited from earlier work
# [8] = system: tumor-associated macrophages/myeloid cells; settings: ref Laakkonen et al., 2004; Fogal et al., 2008; cited from earlier work
# tumor macrophages = settings: LyP-1 alone, without drug, tumor macrophages in particular; cited from earlier work
# [9] = system: 4T1 mouse breast cancer tumors; test: tumor homing in 4T1 model; assay type: in vivo; settings: 4T1 breast tumor model
# Summary of the method: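 4T1 cells were maintained in DMEM with 10% FBS and 1% Glutamine-Pen-Strep at 37°C/5% CO2. 1 × 10^6 cells were implanted subcutaneously in the flanks of 4-week-old BALB/c mice. Peptide-coated NWs were assessed for homing to tumor vasculature and extravascular tumor tissue.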
# MMTV-PyMT tumors = test: tumor homing in MMTV-PyMT model; assay type: in vivo, mouse; settings: MMTV-PyMT transgenic breast cancer mice
# MCF10CA1a tumors [10] = test: TUNEL staining of treated tumors; assay type: in vivo, human tumor cells in BALB/c nude mice; settings: treated tumors after three weeks
# MCF10CA1a tumors [11] = test: histology; assay type: in vivo, human tumor cells in BALB/c nude mice; settings: end of 3-week treatment, H&E
# Summary of the method: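 Orthotopic MCF10CA1a xenografts in BALB/c nude mice were treated i.v. with peptide-coated NWs every other day for 3 weeks at 7.5mg iron/kg. At the end of treatment, residual tumors were sectioned and stained with hematoxylin and eosin.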
# [12] = system: MCF10CA1a cultured tumor cells; test: cell death and caspase-3 activation in cultured tumor cells; assay type: cell-based, human; settings: Figure S8
# [13] = mouse, in vivo
# NRP-1 = test: peptide binding to NRP-1 before and after uPA treatment; settings: control peptide with active CendR motif, with and without uPA
# LinTT1 = target: T2, LinTT1; test: fluorescence anisotropy
molecule,measurement,setting,value
AKRGARSTA [LinTT1],Kd,p32 [1],8.7 µM
CGKRK,tumor homing and penetration of free peptide,tumors; CGKRK (no reference at the statement),does not extravasate and penetrate beyond tumor vessels
"CGKRK-D[KLAKLAK]2 [CGKRK-D[KLAKLAK]2-NWs, reference compound]",reduction of tumor volume versus PBS,[2],about 50%
same,average blood vessel count,[3],almost similar to LinTT1NW
same,NW-positive tumor vessels,[4],20%
same,tumor homing of CGKRK-D[KLAKLAK]2-NWs (as shown previously),MCF10CA1a tumors [5],"accumulated in tumor blood vessels, without penetrating into extravascular tumor tissue"
same,lifespan in glioblastoma,glioblastomas; more aggressive glioblastoma model,a substantial prolongation of the lifespan of the mice
same,tumor growth in glioblastoma,glioblastomas; one glioblastoma model,the growth of tumors was essentially completely suppressed
CGKRKRA-D[KLAKLAK]2 [CGKRKRA-D[KLAKLAK]2-NWs],tumor homing and penetration of chimeric peptide-NWs,MCF10CA1a tumors [6],primarily localized with tumor blood vessels similar to LyP1
CGNKRTRGC [LyP-1],p32-binding activity,p32 [7],no detectable p32-binding activity
same,overlap with tumor-associated macrophages/myeloid cells,[8],substantial overlap with tumor-associated macrophages/myeloid cells in tumor tissue
same,tumor homing and penetration of LyP-1,tumors,capable of penetrating into tumors and accumulates in the extravascular tumor tissue
same,apoptosis in cells that take up the peptide,tumor macrophages,"causes apoptosis in the cells that take up the peptide most avidly, tumor macrophages in particular"
CGRKR(NH2)-D[KLAKLAK]2 [CGRKR(NH2)-D[KLAKLAK]2-NWs],tumor homing and penetration of chimeric peptide-NWs,MCF10CA1a tumors [6],primarily localized with tumor blood vessels similar to LyP1
LinTT1-D[KLAKLAK]2 [LinTT1-D[KLAKLAK]2-NWs],tumor homing and penetration of chimeric peptide-NWs,MCF10CA1a tumors [6],"highly effective in extravasating and penetrating tumor parenchyma; also recorded: superior to other chimeric peptide-NWs; also recorded: partially co-localize with tumor blood vessels (CD31), but most of the NWs are outside the blood vessels in the extravascular tumor tissue"
same,tumor accumulation relative to CGKRK-D[KLAKLAK]2-NWs,MCF10CA1a tumors [6]; quantified NW fluorescence,over 7 fold
same,"tumor homing, 4T1",[9],"efficiently homed to the vasculature of the 4T1 and MMTV-PyMT tumors, accumulating also in extravascular tumor tissue"
same,"tumor homing, MMTV-PyMT",MMTV-PyMT tumors,"efficiently homed to the vasculature of the 4T1 and MMTV-PyMT tumors, accumulating also in extravascular tumor tissue"
same,anti-tumor activity,"[2]; 3 weeks, 7.5 mg of iron/kg i.v. every other day",essentially no tumor growth; also recorded: more effective than the previous NPs
same,reduction of tumor volume versus PBS,[2],about 90%
same,mice in which tumor seemed to have disappeared,"[2]; one of two experiments, 3 weeks",four out of 6 mice
same,tumors regressed,"[2]; proportion of tumors, LinTT1D(KLAKLAK)2-NW group",10/14
same,average blood vessel count,[3],marked reduction of blood vessels
same,reduction of blood vessels versus PBS control,"[3]; CD31, after treatment",more than 6 fold
same,NW-positive tumor vessels,[4],Approximately 68%
same,accumulation in treated tumors,[4]; tumors treated with LinTT1D(KLAKLAK)2-NWs for 3 weeks,no apparent decline in accumulation
same,apoptosis by TUNEL staining,MCF10CA1a tumors [10],"apoptosis in the LinTT1D[KLAKLAK]2-NW tumor rims, where it co-localized with the NWs"
same,necrosis and apoptotic nuclei in residual tumors,MCF10CA1a tumors [11],extensive necrosis and a thin rim of tumor tissue around the necrotic core that contained many apparently apoptotic nuclei
same,cell death and caspase-3 activation,[12],cell death accompanied by activation of caspase-3
same,toxicity,[13],no significant toxicity
RPARPAR,binding to NRP-1 regardless of uPA,NRP-1,bound only to NRP-1 regardless of uPA treatment
p32 (gC1qR/HABP) (protein) LHTDGDKAFVDFLSDEIKEERKIQKHKTLPKMSGGWELELNGTEAKLVRKVAGEKITVTFNINNSIPPTFDGEEEPSQGQKVEEQEPELTSTPNFVVEVIKNDDGKKALVLDCHYPEDEVGQEDEAESDIFSIREVSFQSTGESEWKDTNYTLNTDSLDWALYDHLMDFLADRGVDNTFADELVELSTALEHQEYITFLEDLKSFVKSQ,Kd,LinTT1,8.7 µM
